The source of these data is ChEMBL document CHEMBL1144306, “1-Hydroxyalkyl-3-phenylthioureas as novel HDL-elevating agents” (2005).

Assay type in all cases: functional
Test [1] relates to Rattus norvegicus. As to the kind of experiment: Effect on level of triglyceride in (relative to untreated control) in cholesterol fed-male rats at 75 mg/kg/day. Put shortly: (§1)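 Serum triglycerides were measured in groups of six male Sprague–Dawley rats on a cholic acid/cholesterol-supplemented diet. Compound was dosed in the diet, ad libitum, for eight days. Results are % change relative to untreated controls, with significance at p < 0.05.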

In test [2] the test system is Rattus norvegicus. Briefly: Effect on level of apolipoprotein (Apo) AI (relative to untreated control) in cholesterol fed-male rats at 75 mg/kg/day. The procedure, abridged: (§2)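 Six male Sprague–Dawley rats per group, fed a cholic acid/cholesterol-supplemented diet, received compound in the diet ad libitum for eight days. Serum Apo A–I was measured by SDS-PAGE or by rat competition ELISA and reported as % change versus untreated controls (p < 0.05). Gemfibrozil was the internal positive control in each study.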

In test [3] the test system is Rattus norvegicus. As to the kind of experiment: Effect on level of high density lipoprotein cholesterol (relative to untreated control) in cholesterol fed-male rats at 75 mg/kg/day. Put shortly: (§3)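 Male Sprague–Dawley rats (groups of six) fed a cholic acid- and cholesterol-supplemented diet; compound mixed into the diet, given ad libitum for eight days. Lipoproteins were separated by ultracentrifugation, and cholesterol was measured by an enzymatic colorimetric method. Results are % change versus untreated controls, with significance at p < 0.05.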

Test [4] relates to Rattus norvegicus. As to the kind of experiment: Effect on level of total cholesterol (relative to untreated control) in cholesterol fed-male rats at 75 mg/kg/day. The procedure, abridged: as §3
In test [5] the test system is Rattus norvegicus. Briefly: Effect on change in body weight gain (relative to untreated control) in cholesterol fed-male rats at 75 mg/kg/day. Put shortly:
(§4)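 Male Sprague–Dawley rats, six per group, on a cholic acid- and cholesterol-supplemented diet. Compounds were mixed into the diet and given ad libitum for eight days. Change in body weight gain is expressed as a percentage of untreated controls. Significance was set at p < 0.05 versus untreated controls.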

Test [6] deals with Rattus norvegicus. Briefly: Effect on level of high density lipoprotein cholesterol (relative to untreated control) in cholesterol fed-male rats at 80 mg/kg/day. Put shortly: as §3
Test [7] concerns Rattus norvegicus. Briefly: Effect on level of apolipoprotein (Apo) AI (relative to untreated control) in cholesterol fed-male rats at 80 mg/kg/day. Put shortly:
as §2

Test [8] relates to Rattus norvegicus. As to the kind of experiment: Effect on change in body weight gain (relative to untreated control) in cholesterol fed-male rats at 80 mg/kg/day. Put shortly: as §4
Test [9] has as its system Rattus norvegicus. As to the kind of experiment: Effect on level of triglyceride in (relative to untreated control) in cholesterol fed-male rats at 80 mg/kg/day. Put shortly:
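Compound given in diet ad libitum for eight days to groups of six male Sprague–Dawley rats on a cholic acid and cholesterol-supplemented diet. Serum triglycerides expressed as % change relative to untreated controls, with significance at p < 0.05. Gemfibrozil served as internal positive control within each study.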

The subject of test [10] is Rattus norvegicus. Briefly: Effect on level of total cholesterol (relative to untreated control) in cholesterol fed-male rats at 80 mg/kg/day. Put shortly:
as §3

For test [11], the system named is Rattus norvegicus. As to the kind of experiment: Effect on level of triglyceride in (relative to untreated control) in cholesterol fed-male rats at 68 mg/kg/day. The procedure, abridged:
as §1

Test [12] has as its system Rattus norvegicus. As to the kind of experiment: Effect on change in body weight gain (relative to untreated control) in cholesterol fed-male rats at 68 mg/kg/day. The procedure, abridged: as §4
For test [13], the system named is Rattus norvegicus. As to the kind of experiment: Effect on level of apolipoprotein (Apo) AI (relative to untreated control) in cholesterol fed-male rats at 68 mg/kg/day. Put shortly: as §2
Test [14] has as its system Rattus norvegicus. Briefly: Effect on level of high density lipoprotein cholesterol (relative to untreated control) in cholesterol fed-male rats at 68 mg/kg/day. The procedure, abridged: as §3
In test [15] the test system is Rattus norvegicus. As to the kind of experiment: Effect on level of total cholesterol (relative to untreated control) in cholesterol fed-male rats at 68 mg/kg/day. The procedure, abridged:
as §3

Test [16] concerns Rattus norvegicus. As to the kind of experiment: Effect on level of high density lipoprotein cholesterol (relative to untreated control) in cholesterol fed-male rats at 74 mg/kg/day. Put shortly: as §3
In test [17] the test system is Rattus norvegicus. Briefly: Effect on change in body weight gain (relative to untreated control) in cholesterol fed-male rats at 74 mg/kg/day. Put shortly: as §4
For test [18], the system named is Rattus norvegicus. Briefly: Effect on level of apolipoprotein (Apo) AI (relative to untreated control) in cholesterol fed-male rats at 74 mg/kg/day. The procedure, abridged:
as §2

Test [19] has as its system Rattus norvegicus. Briefly: Effect on level of total cholesterol (relative to untreated control) in cholesterol fed-male rats at 74 mg/kg/day. The procedure, abridged:
as §3

The test system of test [20] is Rattus norvegicus. As to the kind of experiment: Effect on level of triglyceride in (relative to untreated control) in cholesterol fed-male rats at 74 mg/kg/day. The procedure, abridged: as §1
The subject of test [21] is Rattus norvegicus. Briefly: Effect on level of high density lipoprotein cholesterol (relative to untreated control) in cholesterol fed-male rats at 40 mg/kg/day. The procedure, abridged: (§5)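 Cholic acid/cholesterol-fed male Sprague–Dawley rats (n = 6 per group) were dosed via diet ad libitum for eight days. Lipoproteins were separated by ultracentrifugation and HDL cholesterol was quantified by an enzymatic colorimetric method. Values are % change relative to untreated controls, with significance at p < 0.05. Gemfibrozil was the internal positive control.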

The subject of test [22] is Rattus norvegicus. As to the kind of experiment: Effect on level of total cholesterol (relative to untreated control) in cholesterol fed-male rats at 40 mg/kg/day. Put shortly:
as §3

Test [23] concerns Rattus norvegicus. As to the kind of experiment: Effect on change in body weight gain (relative to untreated control) in cholesterol fed-male rats at 40 mg/kg/day. Put shortly:
as §4

For test [24], the system named is Rattus norvegicus. As to the kind of experiment: Effect on level of apolipoprotein (Apo) AI (relative to untreated control) in cholesterol fed-male rats at 40 mg/kg/day. Put shortly: as §2
Test [25] relates to Rattus norvegicus. As to the kind of experiment: Effect on level of triglyceride in (relative to untreated control) in cholesterol fed-male rats at 40 mg/kg/day. Put shortly:
as §1

In test [26] the test system is Rattus norvegicus. As to the kind of experiment: Effect on level of total cholesterol (relative to untreated control) in cholesterol fed-male rats at 55 mg/kg/day. The procedure, abridged:
as §3

Test [27] concerns Rattus norvegicus. Briefly: Effect on level of triglyceride in (relative to untreated control) in cholesterol fed-male rats at 55 mg/kg/day. Put shortly:
as §1

The subject of test [28] is Rattus norvegicus. Briefly: Effect on level of high density lipoprotein cholesterol (relative to untreated control) in cholesterol fed-male rats at 55 mg/kg/day. The procedure, abridged:
as §5

In test [29] the test system is Rattus norvegicus. Briefly: Effect on change in body weight gain (relative to untreated control) in cholesterol fed-male rats at 55 mg/kg/day. Put shortly:
as §4

The subject of test [30] is Rattus norvegicus. As to the kind of experiment: Effect on level of apolipoprotein (Apo) AI (relative to untreated control) in cholesterol fed-male rats at 55 mg/kg/day. The procedure, abridged: as §2
The subject of test [31] is Rattus norvegicus. Briefly: Effect on level of total cholesterol (relative to untreated control) in cholesterol fed-male rats at 66 mg/kg/day. The procedure, abridged:
as §3

The subject of test [32] is Rattus norvegicus. Briefly: Effect on level of high density lipoprotein cholesterol (relative to untreated control) in cholesterol fed-male rats at 66 mg/kg/day. The procedure, abridged: as §3
In test [33] the test system is Rattus norvegicus. Briefly: Effect on level of triglyceride in (relative to untreated control) in cholesterol fed-male rats at 66 mg/kg/day. The procedure, abridged:
as §1

Test [34] deals with Rattus norvegicus. As to the kind of experiment: Effect on level of apolipoprotein (Apo) AI (relative to untreated control) in cholesterol fed-male rats at 66 mg/kg/day. Put shortly:
as §2

In test [35] the test system is Rattus norvegicus. Briefly: Effect on change in body weight gain (relative to untreated control) in cholesterol fed-male rats at 66 mg/kg/day. Put shortly:
as §4

The test system of test [36] is Rattus norvegicus. As to the kind of experiment: Effect on level of high density lipoprotein cholesterol (relative to untreated control) in cholesterol fed-male rats at 36 mg/kg/day. The procedure, abridged: as §5
Test [37] concerns Rattus norvegicus. As to the kind of experiment: Effect on level of apolipoprotein (Apo) AI (relative to untreated control) in cholesterol fed-male rats at 36 mg/kg/day. Put shortly: as §2
Test [38] has as its system Rattus norvegicus. Briefly: Effect on level of triglyceride in (relative to untreated control) in cholesterol fed-male rats at 36 mg/kg/day. Put shortly:
as §1

Test [39] has as its system Rattus norvegicus. Briefly: Effect on level of total cholesterol (relative to untreated control) in cholesterol fed-male rats at 36 mg/kg/day. Put shortly:
as §3

Test [40] relates to Rattus norvegicus. As to the kind of experiment: Effect on change in body weight gain (relative to untreated control) in cholesterol fed-male rats at 36 mg/kg/day. Put shortly: as §4

Regarding `Cc1ccc(Cl)cc1/N=C(\S)N(C)CCO`, the Activity in the test on Rattus norvegicus [1] was -47%; in the test with Rattus norvegicus [2] it was 40%; in the test on Rattus norvegicus [3] it was 100%; with Rattus norvegicus [4], 29%; with Rattus norvegicus [5], -31%.

For `COc1ccc(Cl)cc1/N=C(\S)NCCO`, the Activity is reported as 106% in the test with Rattus norvegicus [6]; 30% in the test with Rattus norvegicus [7]; -38% in the test on Rattus norvegicus [8]; -27% in the test with Rattus norvegicus [9]; 66% in the test on Rattus norvegicus [10].

For the compound `OCC/N=C(\S)Nc1cccc(C(F)(F)F)c1`, the Activity with Rattus norvegicus [11] was -15%; in the test with Rattus norvegicus [12], -76%; with Rattus norvegicus [13] it was 36%; in the test with Rattus norvegicus [14], 66%; with Rattus norvegicus [15] it was 44%.

Regarding `Cc1ccc(N/C(S)=N/CCO)cc1Cl`, the Activity in the test on Rattus norvegicus [16] was 72%; in the test with Rattus norvegicus [17], -77%; with Rattus norvegicus [18], -5%; with Rattus norvegicus [19], 15%; in the test on Rattus norvegicus [20], -15%.

`Cc1cccc(Cl)c1/N=C(\S)NCCO`: the Activity in the test on Rattus norvegicus [21] is given as 23%; with Rattus norvegicus [22], 8%; in the test on Rattus norvegicus [23], -155%; in the test on Rattus norvegicus [24], -34%; in the test with Rattus norvegicus [25], -48%.

For `Cc1ccc(Cl)cc1/N=C(\S)NCCO`, the Activity with Rattus norvegicus [26] is 39%; in the test on Rattus norvegicus [27], -53%; in the test with Rattus norvegicus [28], 75%; with Rattus norvegicus [29], -104%; in the test on Rattus norvegicus [30], 48%.

Take `OCC/N=C(\S)Nc1cccc(Cl)c1`: the Activity in the test on Rattus norvegicus [31] was 30%; in the test with Rattus norvegicus [32], 79%; in the test with Rattus norvegicus [33], -31%; in the test with Rattus norvegicus [34], 43%; with Rattus norvegicus [35], -70%.

As to `Cc1ccc(Cl)cc1/N=C(\S)NC(C)(C)CO`, the Activity is 58% with Rattus norvegicus [6]; 23% in the test on Rattus norvegicus [7]; -23% in the test with Rattus norvegicus [8]; -15% with Rattus norvegicus [9]; -13% in the test on Rattus norvegicus [10].

For the compound `COCC/N=C(\S)Nc1cc(Cl)ccc1C`, the Activity is reported as 30% in the test with Rattus norvegicus [36]; 33% with Rattus norvegicus [37]; -47% in the test with Rattus norvegicus [38]; 20% with Rattus norvegicus [39]; -3% with Rattus norvegicus [40].
